# Screens: PubChem BioAssay, Sanford-Burnham Center for Chemical Genomics
# SENP8 block-1: SENP8 protease inhibitors, primary screen, biochemical, luminescence | purified SENP8, Z-RLRGG-aminoluciferin cleavage | inhibition, % at 10 µM | 330,000 tested, 1.2% active; in the data active = inhibition above about 50%
# Target sequence (Q96LD8 whole entry, looked up): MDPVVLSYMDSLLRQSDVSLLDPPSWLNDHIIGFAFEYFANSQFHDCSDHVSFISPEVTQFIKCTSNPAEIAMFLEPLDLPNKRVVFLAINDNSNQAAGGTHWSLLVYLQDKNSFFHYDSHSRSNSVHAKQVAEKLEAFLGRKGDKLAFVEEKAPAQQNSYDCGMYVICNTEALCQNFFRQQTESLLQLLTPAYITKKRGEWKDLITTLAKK
# SENP6 block: SENP6 protease inhibitors, primary screen, biochemical, luminescence, uHTS | Recombinant SENP6 catalytic domain, aminoluciferin luminescence | inhibition, % at 10 µM | 330,000 tested, 1.8% active;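 active = inhibition above about 50% at the single tested dose, limit read from the data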;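 note: plate controls were DMSO wells with enzyme for no effect and DMSO wells lacking enzyme for full effect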
# SENP8 block-2: human SENP8 protease inhibitors, primary screen, biochemical, fluorescence, Nedd8 protein substrate, uHTS; 360,000 tested, 0.64% active; inhibition, % at 20 µM; AID 602440, 2012; recombinant SENP8; in the data active = inhibition mostly above about 40%, no sharp cut-off; inactive = mostly below about 27%
# SENP7 inh: SENP7 protease inhibitors, primary screen, biochemical, luminescence, uHTS; Sentrin-specific protease 7 (Homo sapiens), Q9BQF6; recombinant SENP7, Z-RLRGG-aminoluciferin luminescence, 40 min; inhibition, % at 5 µM; 330,000 tested, 1.5% active; AID 434973, 2010;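 active = inhibition above about 50% at the single test dose, limit read from the data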;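 note: plate controls were DMSO with enzyme for no effect and no enzyme buffer wells for full effect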
# Target sequence (Q9BQF6 706-1050 limits assumed): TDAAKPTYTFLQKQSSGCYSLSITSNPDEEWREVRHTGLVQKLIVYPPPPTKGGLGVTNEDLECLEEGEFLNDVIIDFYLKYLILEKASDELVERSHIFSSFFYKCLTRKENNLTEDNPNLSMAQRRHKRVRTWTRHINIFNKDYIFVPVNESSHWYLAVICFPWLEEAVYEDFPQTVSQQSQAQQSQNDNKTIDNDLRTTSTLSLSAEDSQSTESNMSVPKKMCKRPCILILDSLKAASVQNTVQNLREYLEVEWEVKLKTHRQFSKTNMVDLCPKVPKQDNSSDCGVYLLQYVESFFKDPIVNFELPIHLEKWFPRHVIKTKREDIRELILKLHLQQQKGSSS
# SENP1 inh: human SENP1 catalytic domain inhibitors, primary screen, biochemical, FRET, uHTS; AID 624204, 2012; recombinant SENP1 catalytic domain, CyPet-SUMO1-YPet FRET cleavage; 360,000 tested, 0.21% active; inhibition, % at 10 µM; Sentrin-specific protease 1 (Homo sapiens), Q9P0U3;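 active = inhibition at least 30% at 10 µM, raw YFP signal under a set limit, fluorescence ratio 0.5 to 1.5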;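 note: 0% = enzyme with DMSO and 100% = no enzyme wells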
#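 Test system: hSENP1 catalytic domain, recombinant; Amount: 20 pM final SENP1 enzyme; Medium: Tris pH 8 buffer plus EDTA, NaCl, BME, BSA, NP40, catalase; Schedule: 50 min enzyme reaction, room temperature, light-protected; Technique: FRET fluorescence in CFP and YFP emission channels; Controls: no-enzyme wells low, DMSO-plus-enzyme wells high control.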
# SENP8 conf: SENP8 protease inhibitors, retest, confirmation, biochemical, luminescence, single concentration; shares compounds with SENP7 inh; Recombinant SENP8, Z-RLRGG-aminoluciferin luminescence, 60 min; inhibition, % at 12.5 µM; 6,200 tested, 40% active;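 active = mean inhibition across replicates above about 50%, limit read from the data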
# SENP6 confirm: SENP6 protease inhibitors, confirmation, biochemical, luminescence, single concentration | shares compounds with SENP7 inh | recombinant SENP6, Z-RLRGG-aminoluciferin luminescence | inhibition, % at 12.5 µM | 6,200 tested, 58% active
# SENP7 confirm: SENP7 protease inhibitors, retest, confirmation, biochemical, luminescence, single concentration; shares compounds with SENP7 inh; recombinant SENP7, Z-RLRGG-aminoluciferin luminescence, 40 min; inhibition, % at 12.5 µM; 6,200 tested, 69% active
# Casp3 select: caspase-3 protease inhibitors, confirmation, selectivity assay for SENP inhibitor project, biochemical, single concentration. 6,200 tested, 60% active. purified caspase-3, Z-DEVD-aminoluciferin luminescence, 60 min. shares compounds with SENP7 inh. AID 488918, 2010. inhibition, % at 12.5 µM;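 active = mean inhibition above about 50%, limit read from the data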;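 note: plate controls were enzyme with DMSO for no effect and wells without caspase-3 for full effect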
# Luc interf: luminescence interference (SENP counter-screen); inhibition, % at 12.5 µM; 6,200 tested, 39% active; Pre-incubated SENP8/Z-RLRGG-aminoluciferin, luciferase luminescence interference; AID 488919; shares compounds with SENP7 inh;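 active = mean inhibition above about 50% when retested at one dose, limit read from the data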;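 note: plate controls were DMSO wells with completed reaction for no effect and substrate without enzyme for full effect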
# An asterisk follows results filed as active; i = inactive; . = no result shown. A selection: hits, their analogues and other compounds. The true share with any hit is near 2.5%.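 Rule for the calls, unless noted: active = mean inhibition above about 50% in the one-dose retest (limit read from the data); inactive = the rest.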
SMILES,SENP8 block-1,SENP6 block,SENP8 block-2,SENP7 inh,SENP1 inh,SENP8 conf,SENP6 confirm,SENP7 confirm,Casp3 select,Luc interf
CCOC(=O)C(C)On1c(-c2ccc(Cl)cc2)nc2ccc([N+](=O)[O-])cc21 (centres undefined),65.1*,70.0*,-48.2,49.9,-0.3,-0.4,-5.4,28.6,6.4,24.9
O=C(Oc1ccc(-c2cnc3ccccc3n2)cc1)c1ccc(Br)o1,41.5,51.0*,-47.4,74.6*,2.4,13.0,22.1,24.0,63.7*,19.7
[O-][n+]1cccc2c(Br)cc(Br)c(O)c21,17.8,80.9*,-92.7,7.4,-19.8,-1.1,8.9,-4.8,7.3,1.8
COc1ccc(-c2cc(C(=O)O)c(C)o2)cc1OC,73.4*,87.4*,6.0,82.0*,1.6,84.6*,83.9*,96.6*,90.2*,84.6*
COc1ccc(/C(N)=N/OC(=O)c2ccc3c(c2)OCO3)cc1OC,75.4*,82.9*,1.3,84.1*,3.1,-23.0,-11.7,18.8,24.0,2.2
COC(=O)c1ccc2c(c1)C(=O)/C(=C/c1ccc(O)cc1)O2,.,.,-299.9,.,-26.0,.,.,.,.,.
O=c1cc(CO)oc2ccccc12,-7.6,-13.1,7.0,-3.8,1.8,.,.,.,.,.
Cc1cc(OCc2cc(C(=O)N(C)C3CCOC3)no2)cc(C)c1Cl (centres undefined),12.0,41.3,19.2,4.9,-0.9,.,.,.,.,.
O=C(Nc1c(-c2ccccc2)nc2ccccn12)c1ccco1,3.3,-12.2,3.7,4.9,1.9,.,.,.,.,.
CC(=O)Nc1ccc(N=Cc2c(O)c(C(=O)Nc3ccccc3)cc3ccccc23)cc1,72.4*,45.1,.,30.3,.,20.7,15.8,19.6,14.4,10.9
Nc1c(C(=O)NCc2ccccc2)c2nc3ccccc3nc2n1CCCN1CCOCC1,62.9*,74.3*,-410.5,21.5,-21.2,-0.3,6.6,-2.3,-4.4,-5.2
CCOC(=O)c1ccc2ncc(-c3ccccc3)nc2c1,.,.,5.2,.,1.3,.,.,.,.,.
CCOc1cccc(/C=N/NC(=S)Nc2ccccc2[N+](=O)[O-])c1O,47.1,31.2,23.2,78.9*,-1.7,27.8,55.2*,37.1,26.3,7.4
CCn1c(-c2cc3c(C(F)(F)F)nn(C)c3s2)n[nH]c1=S,8.5,4.6,-273.1,10.9,-1.8,.,.,.,.,.
O=C(Nc1ccc(NC(=O)c2ccc3c(c2)OCCO3)cc1)c1ccccc1,5.2,-30.5,7.6,-8.8,-0.8,.,.,.,.,.
COc1ccccc1-c1nc(-c2ccc(Br)cc2)no1,70.0*,71.4*,-7.3,-0.4,2.9,0.1,11.4,22.3,10.0,7.4
Cc1cc(=O)[nH]c(N=N/C(=N/Nc2ccccc2C)c2ccccc2)n1,3.4,-41.5,2.3,2.5,0.4,.,.,.,.,.
COc1cccc(OCc2nc3ncc(Br)cc3[nH]2)c1,-2.6,1.4,4.9,1.9,-1.7,.,.,.,.,.
Cc1csc(-c2coc3cc(O)cc(C)c3c2=O)n1,91.0*,95.0*,6.2,4.0,-3.4,43.4,92.4*,98.5*,90.1*,26.9
CC(=O)Nc1ccc(N=Nc2c(C)[nH]n(C(N)=S)c2=O)cc1,69.7*,52.8*,8.3,67.4*,2.9,63.7*,65.9*,92.6*,92.1*,38.9
O=C(NCC1CCCO1)c1coc2nc3ccccc3nc12 (centres undefined),9.8,6.8,-494.7,8.3,-55.2,.,.,.,.,.
COc1ccc2nc(NC(=O)c3cccnc3SC)sc2c1,70.6*,92.9*,-287.0,85.0*,2.3,77.8*,76.7*,93.4*,71.6*,46.2
Cc1coc(C)c1C(=O)Nc1ccc2ccccc2c1,26.7,65.8*,-1.8,48.9,-0.3,49.3,45.0,79.4*,52.4*,60.0*
Cc1cccc(CN2CCN(C3CN(C4CCCCC4)S(=O)(=O)C3)CC2)c1 (centres undefined),.,.,16.7,.,3.1,.,.,.,.,.
CC(=O)Nc1cccc(NC(=O)CSc2nnc(NC(=O)c3ccco3)s2)c1,-9.6,-4.8,-28.9,-6.4,-1.1,.,.,.,.,.
SMILES,SENP8 block-1,SENP6 block,SENP8 block-2,SENP7 inh,SENP1 inh,SENP8 conf,SENP6 confirm,SENP7 confirm,Casp3 select,Luc interf
Cc1ccc2nc(-c3cccc(N)c3)[nH]c2c1,88.2*,93.5*,i,95.7*,1.0,-25.2,91.4*,100.8*,95.4*,92.7*
O=C1/C(=C/N(C(=O)c2ccco2)c2ccc(Br)cc2)Sc2ccccc21,84.4*,90.0*,-109.3,79.5*,-47.0,11.3,51.0*,71.5*,44.5,40.4
Cc1ccc2oc(-c3cccc(N)c3)nc2c1,93.9*,96.9*,-466.4,98.1*,0.6,-7.5,96.6*,102.5*,94.2*,58.5*
Nc1n[nH]c(-c2ccccc2)n1,-3.8,-18.5,19.0,-1.8,-0.9,.,.,.,.,.
O=Nc1[nH]c(=O)c(/C=C(\O)c2ccccc2)nc1NO,44.1,56.1*,26.3,58.0*,-2.4,68.5*,63.8*,85.9*,93.2*,70.1*
COc1ccc(C(=O)Oc2ccc3c(c2)OCO3)cc1OC,29.0,57.6*,23.7,60.0*,0.9,24.6,47.5,80.2*,65.5*,61.3*
O=C(O)c1cccc(NC(=O)c2ccccc2NC(=O)c2cccs2)c1,.,.,6.7,.,1.5,.,.,.,.,.
Cc1cc(SCC(=O)NCCC2=CCCCC2)nc2ccccc12,-0.1,2.1,21.3,-0.4,-3.3,.,.,.,.,.
CCCCCCNC(=O)O[C@H]1Cn2c(=O)ccc(=O)n2[C@@H]2CN(S(=O)(=O)c3ccc(C)cc3)C[C@]12O,.,.,-21.1,.,2.4,.,.,.,.,.
CN1CCN(c2ccc(S(=O)(=O)N3CCCCC3)cc2NC(=O)c2ccc(F)cc2F)CC1,4.1,15.6,11.1,-1.2,2.3,.,.,.,.,.
COc1ccc(N(C(=O)CNC(=O)c2ccco2)C(C(=O)NC2CCCCC2)c2ccco2)cc1 (centres undefined),0.4,60.3*,24.2,-4.0,1.0,5.1,-1.8,-6.6,4.7,-3.1
CCCCCCOC(=O)c1ccc(OC(=O)c2cccnc2)cc1,44.4,53.4*,6.5,-1.5,1.4,-0.4,9.6,47.1,13.9,-2.5
